Data as given in ChEMBL document CHEMBL3580617, “Discovery of Benzimidazole CYP11B2 Inhibitors with in Vivo Activity in Rhesus Monkeys” (ACS Med Chem Lett, 2015).

Experiments:
Rhesus monkey = experiment: Reduction in aldosterone levels in low sodium diet fed rhesus monkey at 0.01 to 0.3 mg/kg, iv followed by 0.3 mg/kg ACTH dosing and measured 30 mins to 180 mins post ACTH administration by UPLC coupled with tandem mass spectrometry; type: functional, organism-based; settings: Macaca mulatta; 0.001 to 0.3 mg/kg; in the assay text read “0.001 to 0.3 mg/kg” for “0.01 to 0.3 mg/kg”
Outline: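 Anesthetized rhesus monkeys were given i.v. doses from 0.001 to 0.3 mg/kg. Plasma aldosterone and 11-deoxycortisol were quantified by LC-MS at time points up to 180 min postdose, and AUCs were determined for each. Plasma drug was measured at 90 min postdose. Free (unbound) concentrations were calculated from the measured fraction unbound in rhesus plasma.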

Homo sapiens = species: Homo sapiens; experiment: Selectivity index, ratio of IC50 for CYP19 (unknown origin) to IC50 for human CYP11B2
[1] = Half life in rhesus monkey at 1 mg/kg, po or 0.5 mg/kg, iv by LC-MS/MS method; type: ADME, organism-based, Macaca mulatta; settings: in vivo
[2] = molecular target: Sodium channel protein type 5 subunit alpha (Homo sapiens, UniProt Q14524); experiment: Block of Nav1.5 ion channel in functional assay (unknown origin)
Chain of Sodium channel protein type 5 subunit alpha (Q14524 whole entry): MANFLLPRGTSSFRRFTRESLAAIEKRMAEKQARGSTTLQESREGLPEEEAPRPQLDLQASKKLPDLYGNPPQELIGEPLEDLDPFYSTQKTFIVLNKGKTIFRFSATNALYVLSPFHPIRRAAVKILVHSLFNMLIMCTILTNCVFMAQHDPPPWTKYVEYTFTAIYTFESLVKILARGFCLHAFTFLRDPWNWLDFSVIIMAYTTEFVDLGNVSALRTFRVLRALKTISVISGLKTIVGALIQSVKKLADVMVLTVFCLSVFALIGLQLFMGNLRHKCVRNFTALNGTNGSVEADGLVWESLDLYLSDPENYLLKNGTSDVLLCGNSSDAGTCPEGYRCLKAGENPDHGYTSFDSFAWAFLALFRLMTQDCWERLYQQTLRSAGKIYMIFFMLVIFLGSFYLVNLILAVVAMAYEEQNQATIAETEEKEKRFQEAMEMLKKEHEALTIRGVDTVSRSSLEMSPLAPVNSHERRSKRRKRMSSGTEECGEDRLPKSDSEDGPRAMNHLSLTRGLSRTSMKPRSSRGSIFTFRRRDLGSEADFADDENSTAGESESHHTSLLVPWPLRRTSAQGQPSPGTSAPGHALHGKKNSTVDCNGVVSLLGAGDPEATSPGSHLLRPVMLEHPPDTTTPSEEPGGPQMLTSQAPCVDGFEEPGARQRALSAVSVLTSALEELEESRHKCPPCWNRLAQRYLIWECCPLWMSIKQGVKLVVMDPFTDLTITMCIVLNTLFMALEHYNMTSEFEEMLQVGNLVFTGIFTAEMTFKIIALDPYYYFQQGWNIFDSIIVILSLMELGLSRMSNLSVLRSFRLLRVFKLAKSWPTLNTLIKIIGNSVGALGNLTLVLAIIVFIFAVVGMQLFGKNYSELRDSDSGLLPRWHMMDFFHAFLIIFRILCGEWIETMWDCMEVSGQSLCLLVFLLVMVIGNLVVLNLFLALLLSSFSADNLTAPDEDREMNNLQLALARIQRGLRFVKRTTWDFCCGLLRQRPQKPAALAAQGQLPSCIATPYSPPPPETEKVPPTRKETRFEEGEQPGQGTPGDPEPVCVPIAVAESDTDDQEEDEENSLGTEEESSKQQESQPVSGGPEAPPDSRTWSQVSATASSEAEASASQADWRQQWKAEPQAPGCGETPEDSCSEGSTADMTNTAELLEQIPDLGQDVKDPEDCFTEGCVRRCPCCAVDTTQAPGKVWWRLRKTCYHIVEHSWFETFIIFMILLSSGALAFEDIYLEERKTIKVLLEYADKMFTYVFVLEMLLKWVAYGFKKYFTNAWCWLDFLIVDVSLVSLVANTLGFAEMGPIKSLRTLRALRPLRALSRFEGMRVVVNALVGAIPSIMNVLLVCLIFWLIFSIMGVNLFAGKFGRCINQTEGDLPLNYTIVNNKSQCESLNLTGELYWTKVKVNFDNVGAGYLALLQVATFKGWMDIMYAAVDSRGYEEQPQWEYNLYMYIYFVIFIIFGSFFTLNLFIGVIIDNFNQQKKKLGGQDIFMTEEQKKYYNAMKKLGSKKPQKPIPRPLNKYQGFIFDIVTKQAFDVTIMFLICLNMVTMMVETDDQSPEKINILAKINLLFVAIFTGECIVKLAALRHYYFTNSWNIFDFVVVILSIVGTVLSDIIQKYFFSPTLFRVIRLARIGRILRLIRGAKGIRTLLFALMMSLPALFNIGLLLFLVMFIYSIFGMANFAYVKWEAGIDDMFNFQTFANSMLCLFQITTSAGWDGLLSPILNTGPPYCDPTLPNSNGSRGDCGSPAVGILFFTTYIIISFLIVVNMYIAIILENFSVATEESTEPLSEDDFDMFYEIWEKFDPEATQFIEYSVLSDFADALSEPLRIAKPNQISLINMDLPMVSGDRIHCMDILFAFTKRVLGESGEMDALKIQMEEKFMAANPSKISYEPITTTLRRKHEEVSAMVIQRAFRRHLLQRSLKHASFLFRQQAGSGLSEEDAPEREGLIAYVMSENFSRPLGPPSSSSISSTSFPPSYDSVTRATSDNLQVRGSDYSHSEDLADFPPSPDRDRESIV

SMILES: CC(C)(O)c1cncc(-c2nc3ccc(F)cc3n2C2CC2)c1 [MSD-CYP11B2]
- inhibition (Rhesus monkey): Dose-dependent effect

SMILES: Fc1cncc(-c2nc3cc(F)c(F)cc3n2C2CC2)c1
- Ratio IC50 (Homo sapiens): 500
- half-life [1]: 7.4 h
- IC50 [2]: > 30 µM
